# Data from ChEMBL document CHEMBL1250525, “Structure-activity relationships in 1,4-benzodioxan-related compounds. 10. Novel α1-adrenoreceptor antagonists related to openphendioxan: synthesis, biological evaluation, and α1d computational study” (Bioorg Med Chem, 2010).
# Experiments:
# [1] = target: T1, Alpha-1B adrenergic receptor (Rattus norvegicus) (UniProt P15823); experiment: Antagonist activity at adrenergic Alpha-1B receptor in Wistar rat spleen assessed as inhibition of […]-indcuced contraction; type: functional, tissue-based
# T1 sequence (whole entry): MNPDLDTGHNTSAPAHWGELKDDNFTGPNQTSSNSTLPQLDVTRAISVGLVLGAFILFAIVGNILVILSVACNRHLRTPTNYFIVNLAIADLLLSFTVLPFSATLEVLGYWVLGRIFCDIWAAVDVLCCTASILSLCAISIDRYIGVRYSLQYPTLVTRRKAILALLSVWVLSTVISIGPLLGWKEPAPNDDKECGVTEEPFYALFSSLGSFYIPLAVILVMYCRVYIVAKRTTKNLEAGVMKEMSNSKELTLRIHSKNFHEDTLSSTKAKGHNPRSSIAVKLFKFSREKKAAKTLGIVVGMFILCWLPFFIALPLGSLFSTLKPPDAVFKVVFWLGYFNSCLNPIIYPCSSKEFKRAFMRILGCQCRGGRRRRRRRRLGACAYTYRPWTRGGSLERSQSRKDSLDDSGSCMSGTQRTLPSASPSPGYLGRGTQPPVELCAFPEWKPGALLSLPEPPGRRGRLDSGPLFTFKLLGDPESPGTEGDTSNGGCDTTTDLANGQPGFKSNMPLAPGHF
# [2] = target: T2, Alpha-1A adrenergic receptor (Homo sapiens, UniProt P35348); experiment: Displacement of [3H]prazosin from human adrenergic alpha1A expressed in CHO cells; type: cell-based
# T2 sequence (P35348 whole entry): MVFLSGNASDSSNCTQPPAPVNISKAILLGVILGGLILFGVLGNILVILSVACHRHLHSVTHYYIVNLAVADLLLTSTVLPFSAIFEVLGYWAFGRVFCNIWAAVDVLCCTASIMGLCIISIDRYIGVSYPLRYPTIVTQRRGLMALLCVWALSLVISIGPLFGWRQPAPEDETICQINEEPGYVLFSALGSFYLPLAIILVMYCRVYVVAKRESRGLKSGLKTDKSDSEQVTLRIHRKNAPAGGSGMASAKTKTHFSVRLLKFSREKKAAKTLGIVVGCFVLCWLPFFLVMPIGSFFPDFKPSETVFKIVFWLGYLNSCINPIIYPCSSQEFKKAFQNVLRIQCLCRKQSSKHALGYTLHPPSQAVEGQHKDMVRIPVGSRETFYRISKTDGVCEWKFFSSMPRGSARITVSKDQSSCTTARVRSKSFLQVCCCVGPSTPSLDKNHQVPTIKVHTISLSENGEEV
# Procedure, shortened: (§1)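 Membranes (30 µg protein) from CHO cells stably expressing each cloned human α1 subtype, labelled with [3H]prazosin. Nonspecific binding with 10 µM phentolamine. Stopped with ice-cold Tris–HCl and filtration on 0.2% polyethyleneimine-treated glass-fibre filters. Ki from IC50 by Cheng–Prusoff, nonlinear fitting. Mean ± SE of 2–3 experiments in triplicate.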
# [3] = target: T3, 5-hydroxytryptamine receptor 1A (Homo sapiens, UniProt P08908); experiment: Displacement of [3H]8-OH-DPAT from human adrenergic 5HT1A expressed in human HeLa cells; type: cell-based
# T3 sequence (P08908 whole entry): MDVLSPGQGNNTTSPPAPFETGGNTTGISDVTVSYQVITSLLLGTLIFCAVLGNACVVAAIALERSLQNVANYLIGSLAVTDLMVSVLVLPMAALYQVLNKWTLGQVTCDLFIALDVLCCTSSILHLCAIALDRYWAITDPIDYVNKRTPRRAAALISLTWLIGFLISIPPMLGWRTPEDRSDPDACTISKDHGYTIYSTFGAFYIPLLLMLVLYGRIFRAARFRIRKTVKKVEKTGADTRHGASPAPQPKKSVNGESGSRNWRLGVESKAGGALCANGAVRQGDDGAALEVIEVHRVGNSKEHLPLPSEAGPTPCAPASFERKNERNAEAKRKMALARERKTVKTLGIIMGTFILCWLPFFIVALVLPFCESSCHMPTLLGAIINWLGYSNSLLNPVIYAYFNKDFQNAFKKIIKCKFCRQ
# Procedure, shortened: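 HeLa cells stably carrying human 5-HT1A clone G-21, grown in DMEM with 10% FCS. Membranes in 50 mM Tris–HCl pH 7.4, 2.5 mM MgCl2, 10 µM pargyline, with 0.7–1.4 nM [3H]8-OH-DPAT for 30 min at 30 °C. Nonspecific binding with 10 µM 5-HT. Filtration stop. Ki by Cheng–Prusoff. Mean ± SE of 2–3 experiments in triplicate.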
# [4] = target: T4, Alpha-1A adrenergic receptor (Rattus norvegicus) (UniProt P43140); experiment: Antagonist activity at adrenergic alpha1A receptor in Wistar rat vas deference assessed as inhibition of (-)-noradrenaline-indcuced contraction; type: functional
# T4 sequence (whole entry): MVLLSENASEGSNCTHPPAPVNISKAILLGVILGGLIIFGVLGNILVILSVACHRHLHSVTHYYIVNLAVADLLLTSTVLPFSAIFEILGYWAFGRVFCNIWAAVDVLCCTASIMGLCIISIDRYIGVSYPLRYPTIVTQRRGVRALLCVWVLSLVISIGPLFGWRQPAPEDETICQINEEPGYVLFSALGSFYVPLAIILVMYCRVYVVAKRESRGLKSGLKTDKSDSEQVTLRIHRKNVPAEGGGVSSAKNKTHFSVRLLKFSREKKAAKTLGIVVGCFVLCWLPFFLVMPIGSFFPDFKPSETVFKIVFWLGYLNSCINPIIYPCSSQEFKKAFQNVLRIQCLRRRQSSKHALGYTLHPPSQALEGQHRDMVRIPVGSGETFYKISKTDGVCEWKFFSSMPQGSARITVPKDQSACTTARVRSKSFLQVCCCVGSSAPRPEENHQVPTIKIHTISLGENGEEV
# Procedure, shortened: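 Tissue in Tyrode with 0.1 µM cocaine, equilibrated 60 min with washes every 15 min, primed twice with 10 µM noradrenaline. A noradrenaline curve gave the basal response. Antagonist 30 min, then 30 min washing, then a new agonist curve.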
# [5] = target: T5, Alpha-1B adrenergic receptor (Homo sapiens, UniProt P35368); experiment: Displacement of [3H]prazosin from human adrenergic Alpha-1B expressed in CHO cells; type: cell-based; procedure, shortened: as §1
# T5 sequence (P35368 whole entry): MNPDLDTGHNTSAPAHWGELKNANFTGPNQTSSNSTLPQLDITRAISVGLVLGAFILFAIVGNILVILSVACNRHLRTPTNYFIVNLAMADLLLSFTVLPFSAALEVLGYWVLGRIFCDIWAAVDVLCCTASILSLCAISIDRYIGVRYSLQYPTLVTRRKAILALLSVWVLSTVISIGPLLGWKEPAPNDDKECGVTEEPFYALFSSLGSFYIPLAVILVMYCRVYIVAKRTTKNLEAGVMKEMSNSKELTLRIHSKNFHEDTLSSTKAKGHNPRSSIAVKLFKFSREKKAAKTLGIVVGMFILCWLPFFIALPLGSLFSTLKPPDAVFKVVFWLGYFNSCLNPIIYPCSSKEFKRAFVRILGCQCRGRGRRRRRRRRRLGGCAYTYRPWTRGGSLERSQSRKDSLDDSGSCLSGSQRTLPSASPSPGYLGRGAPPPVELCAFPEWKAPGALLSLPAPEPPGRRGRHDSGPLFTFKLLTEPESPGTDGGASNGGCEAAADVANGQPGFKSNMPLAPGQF
# [6] = target: T6, Alpha-1D adrenergic receptor (Rattus norvegicus) (UniProt P23944); experiment: Antagonist activity at adrenergic Alpha-1D receptor in Wistar rat thoracic aorta assessed as inhibition of (-)-noradrenaline-indcuced contraction; type: functional, tissue-based
# T6 sequence (whole entry): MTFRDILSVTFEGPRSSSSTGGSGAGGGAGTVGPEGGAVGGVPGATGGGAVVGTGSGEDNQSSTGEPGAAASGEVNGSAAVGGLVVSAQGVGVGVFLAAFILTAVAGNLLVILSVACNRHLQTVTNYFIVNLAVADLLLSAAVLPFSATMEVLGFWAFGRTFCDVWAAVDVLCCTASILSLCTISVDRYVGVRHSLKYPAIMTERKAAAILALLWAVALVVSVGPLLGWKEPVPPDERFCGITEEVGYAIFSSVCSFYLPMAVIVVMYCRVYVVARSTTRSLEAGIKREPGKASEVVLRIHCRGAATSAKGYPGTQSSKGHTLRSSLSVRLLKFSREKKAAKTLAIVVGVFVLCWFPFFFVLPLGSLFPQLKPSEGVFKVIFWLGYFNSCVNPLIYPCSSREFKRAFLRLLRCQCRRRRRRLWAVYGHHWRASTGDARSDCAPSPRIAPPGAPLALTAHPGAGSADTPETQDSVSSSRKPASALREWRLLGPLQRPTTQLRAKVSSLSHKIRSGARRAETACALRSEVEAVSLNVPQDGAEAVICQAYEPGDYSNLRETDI
# [7] = target: T7, Alpha-1D adrenergic receptor (Homo sapiens, UniProt P25100); experiment: Displacement of [3H]prazosin from human adrenergic Alpha-1D expressed in CHO cells; type: cell-based; procedure, shortened: as §1
# T7 sequence (P25100 whole entry): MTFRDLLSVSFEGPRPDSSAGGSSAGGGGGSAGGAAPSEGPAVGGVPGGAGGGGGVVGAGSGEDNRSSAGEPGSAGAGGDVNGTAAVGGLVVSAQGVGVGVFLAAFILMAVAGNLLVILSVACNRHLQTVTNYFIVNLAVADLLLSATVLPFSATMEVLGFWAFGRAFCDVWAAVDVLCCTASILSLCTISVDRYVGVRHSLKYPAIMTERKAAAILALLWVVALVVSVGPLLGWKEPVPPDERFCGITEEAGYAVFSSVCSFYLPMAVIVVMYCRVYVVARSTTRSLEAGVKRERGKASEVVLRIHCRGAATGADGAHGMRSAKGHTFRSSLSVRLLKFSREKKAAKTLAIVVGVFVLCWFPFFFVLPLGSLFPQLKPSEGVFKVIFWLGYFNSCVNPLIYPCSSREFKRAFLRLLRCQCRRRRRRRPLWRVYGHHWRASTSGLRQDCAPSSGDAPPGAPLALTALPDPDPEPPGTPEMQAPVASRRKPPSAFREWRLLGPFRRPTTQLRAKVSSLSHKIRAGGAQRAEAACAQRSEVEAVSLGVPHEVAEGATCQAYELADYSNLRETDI
Compound,pKb [1],Ki [2],Ki [3],pKb [4],Ki [5],pKb [6],Ki [7]
COc1cccc(OC)c1SCCNCCOc1ccccc1OCc1ccccc1,8.57,3.16 nM,15.8 nM,8.74,0.501 nM,9.47,0.178 nM
CCOc1cccc(OCC)c1OCCNCCOc1ccccc1OCc1ccccc1,8.57,3.16 nM,31.6 nM,7.92,0.794 nM,8.03,0.389 nM
c1ccc(COc2ccccc2OCCNCCOc2ccccc2)cc1,7.74,10 nM,7.94 nM,7.65,100 nM,7.32,17.8 nM
COc1cccc(OC)c1[S+]([O-])CCNCCOc1ccccc1OCc1ccccc1 (configuration not stated),7.65,20 nM,3.16 nM,7.95,15.8 nM,7.49,2.75 nM
COc1cccc(OC)c1OCCNCCOc1ccccc1OCc1ccccc1,8.3,–,–,8.39,–,9.37,–
COc1cccc(OC)c1OCCNCC1COc2ccccc2O1 (configuration not stated),8.16,–,–,9.51,–,8.8,–
Oc1cccc(O)c1OCCNCCOc1ccccc1OCc1ccccc1,7.02,5.01 nM,12.6 nM,7.44,100 nM,7.44,15.1 nM
COc1cccc(OC)c1CCCNCCOc1ccccc1OCc1ccccc1,7.34,9.77 nM,2.51 nM,7.8,6.92 nM,8.12,1.2 nM
Clc1cccc(Cl)c1OCCNCCOc1ccccc1OCc1ccccc1,7.75,6.31 nM,31.6 nM,6.57,79.4 nM,8.02,7.08 nM
CCOc1ccccc1OCCNCCOc1ccccc1OCc1ccccc1,7.94,2 nM,5.01 nM,8.03,12.6 nM,8.35,3.72 nM
COc1cccc(C)c1OCCNCCOc1ccccc1OCc1ccccc1,7.91,2.51 nM,3.98 nM,8.35,5.01 nM,8.36,0.912 nM
COc1cccc([N+](=O)[O-])c1OCCNCCOc1ccccc1OCc1ccccc1,8.19,1.12 nM,15.8 nM,8.41,5.01 nM,8.92,0.513 nM
COc1cccc(Cl)c1OCCNCCOc1ccccc1OCc1ccccc1,7.84,2.51 nM,31.6 nM,8.16,7.94 nM,8.74,0.741 nM
COc1ccccc1OCCNCCOc1ccccc1OCc1ccccc1,7.89,3.16 nM,2.51 nM,7.95,20 nM,8.08,3.98 nM
Cc1cccc(C)c1OCCNCCOc1ccccc1OCc1ccccc1,7.78,7.94 nM,15.8 nM,7.33,100 nM,7.59,14.1 nM
